Data set [1] can be described thus: Metabolic stability in rat liver microsomes assessed intrinsic clearance per mg protein at 1 uM measured up to 60 mins in presence of NADPH by LC/HRMS analysis. Type of data set: ADME, Microsome. The settings on record: 1 h.
Data set [2] concerns the target Voltage-dependent N-type calcium channel subunit alpha-1B (Homo sapiens, UniProt Q00975). Nature of the data set: Inhibition of Cav2.2 in human SH-SY5Y cells assessed as inhibition of calcium influx preincubated 300 secs followed by addition of KCL/CaCl2 and measured for 300 secs in presence of Cav1 blocker nifedipine by calcium 6 dye based calcium influx assay. The format is cell-based. The essentials: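 Native Cav2.2 in SH-SY5Y neuroblastoma cells seeded at 40000/well and grown 48 h at 37 °C, 5% CO2. Calcium 6 dye loading 30 min at 37 °C in HEPES buffer pH 7.4 with 0.1% BSA and 10 µM nifedipine. Compound added for 300 s, then 90 mM KCl/5 mM CaCl2, read 300 s (ex 470-495, em 515-575 nm). Top concentration 100 µM, 3-fold dilutions, 1% DMSO; cilnidipine control; n = 3.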

Data set [3] can be described thus: Stability in Sprague-Dawley rat plasma assessed as parent compound remaining at 150 uM measured after 24 hrs at 37 degreeC by HPLC analysis. Type of data set: ADME, cell-free. The note with it: read-out: Stability.

Where only a bound is given, the exact number is not on record here.

Sequence of Voltage-dependent N-type calcium channel subunit alpha-1B (Q00975 whole entry): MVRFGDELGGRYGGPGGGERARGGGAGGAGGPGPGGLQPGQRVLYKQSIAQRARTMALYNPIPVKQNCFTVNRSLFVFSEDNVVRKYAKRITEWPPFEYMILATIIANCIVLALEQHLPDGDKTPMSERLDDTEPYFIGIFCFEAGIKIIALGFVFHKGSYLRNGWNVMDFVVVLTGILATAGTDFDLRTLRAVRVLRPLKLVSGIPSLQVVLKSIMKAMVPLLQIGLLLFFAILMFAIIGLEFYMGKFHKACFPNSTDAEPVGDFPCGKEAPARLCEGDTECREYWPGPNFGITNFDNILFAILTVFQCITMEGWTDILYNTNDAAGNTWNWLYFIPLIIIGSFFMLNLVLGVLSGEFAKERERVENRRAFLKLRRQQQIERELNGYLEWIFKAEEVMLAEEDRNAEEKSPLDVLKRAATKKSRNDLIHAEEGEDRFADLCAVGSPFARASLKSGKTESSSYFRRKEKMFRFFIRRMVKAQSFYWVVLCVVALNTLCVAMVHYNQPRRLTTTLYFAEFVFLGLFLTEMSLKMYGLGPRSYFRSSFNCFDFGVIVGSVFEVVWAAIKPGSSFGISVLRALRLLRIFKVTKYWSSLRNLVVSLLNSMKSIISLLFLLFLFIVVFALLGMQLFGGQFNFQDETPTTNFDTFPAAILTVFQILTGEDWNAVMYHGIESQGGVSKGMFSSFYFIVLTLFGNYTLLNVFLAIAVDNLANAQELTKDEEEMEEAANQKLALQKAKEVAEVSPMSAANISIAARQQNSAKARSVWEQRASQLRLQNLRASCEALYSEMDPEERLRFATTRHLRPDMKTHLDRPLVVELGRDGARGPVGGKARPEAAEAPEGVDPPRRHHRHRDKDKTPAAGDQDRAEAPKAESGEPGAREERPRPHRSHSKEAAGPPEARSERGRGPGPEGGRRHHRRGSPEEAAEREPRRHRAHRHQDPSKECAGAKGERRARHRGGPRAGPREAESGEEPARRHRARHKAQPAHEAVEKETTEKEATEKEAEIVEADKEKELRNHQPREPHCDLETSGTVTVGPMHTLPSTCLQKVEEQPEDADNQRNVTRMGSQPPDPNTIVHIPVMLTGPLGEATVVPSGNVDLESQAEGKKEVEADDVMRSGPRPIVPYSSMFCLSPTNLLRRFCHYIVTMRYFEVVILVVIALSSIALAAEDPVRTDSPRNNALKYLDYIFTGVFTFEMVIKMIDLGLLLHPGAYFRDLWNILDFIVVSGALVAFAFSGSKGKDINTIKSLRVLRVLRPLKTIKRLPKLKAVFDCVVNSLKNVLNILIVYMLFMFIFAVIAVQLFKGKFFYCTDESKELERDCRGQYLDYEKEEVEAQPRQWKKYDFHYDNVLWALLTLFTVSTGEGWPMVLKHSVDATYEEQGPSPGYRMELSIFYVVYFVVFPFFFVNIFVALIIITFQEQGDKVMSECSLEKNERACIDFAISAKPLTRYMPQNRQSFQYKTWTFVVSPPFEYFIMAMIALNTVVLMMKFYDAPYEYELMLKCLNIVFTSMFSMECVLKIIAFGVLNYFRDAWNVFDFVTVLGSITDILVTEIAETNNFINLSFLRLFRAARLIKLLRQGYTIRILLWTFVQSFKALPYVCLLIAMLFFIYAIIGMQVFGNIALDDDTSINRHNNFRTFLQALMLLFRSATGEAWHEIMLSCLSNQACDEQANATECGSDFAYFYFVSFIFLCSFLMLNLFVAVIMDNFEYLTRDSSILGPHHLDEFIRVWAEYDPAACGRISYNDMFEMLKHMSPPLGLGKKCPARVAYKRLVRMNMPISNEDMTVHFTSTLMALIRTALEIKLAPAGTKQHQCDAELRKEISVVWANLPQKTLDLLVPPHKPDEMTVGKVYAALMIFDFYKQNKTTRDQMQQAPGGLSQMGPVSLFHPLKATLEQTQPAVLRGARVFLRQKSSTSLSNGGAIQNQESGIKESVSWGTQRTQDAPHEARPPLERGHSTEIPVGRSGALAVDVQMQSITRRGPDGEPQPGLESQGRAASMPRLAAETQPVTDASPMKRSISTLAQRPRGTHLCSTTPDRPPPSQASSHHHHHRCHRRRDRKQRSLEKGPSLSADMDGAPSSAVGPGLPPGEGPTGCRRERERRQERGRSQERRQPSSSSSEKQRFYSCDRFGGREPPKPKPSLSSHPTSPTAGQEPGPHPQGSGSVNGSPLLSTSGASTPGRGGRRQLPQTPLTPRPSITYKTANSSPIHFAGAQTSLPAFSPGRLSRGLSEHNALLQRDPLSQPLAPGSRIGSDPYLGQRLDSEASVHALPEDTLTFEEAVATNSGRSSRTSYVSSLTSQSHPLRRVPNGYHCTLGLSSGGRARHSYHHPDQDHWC

For the compound `O=C(O)C(F)(F)F.O=S(=O)(c1ccc(OCCCN2CCCCC2)cc1)N1c2ccccc2Oc2ccccc21`, the CLint in data set [1] came to 97 µL/min/mg. For the same compound, in data set [2], the IC50 amounted to 7.6 µM. Moreover, the remaining at 24 h, 150 µM in data set [3] was over 90%. `O=S(=O)(c1ccc(NCCCN2CCCC2)cc1)N1c2ccccc2Oc2ccccc21`: the IC50 in data set [2] came out at 4.4 µM. The same measure, in the same setting: the result for `O=S(=O)(c1ccc(NC2CCNCC2)cc1)N1c2ccccc2Oc2ccccc21` reads 19.9 µM. In the case of `CN(C)CCCOc1ccc(S(=O)(=O)N2c3ccccc3Oc3ccccc32)cc1.O=C(O)C(F)(F)F`, the CLint in data set [1] is 105 µL/min/mg. Also, the IC50 in data set [2] was determined as 4.3 µM. Further, the remaining at 24 h, 150 µM in data set [3] is over 90%.

`O=S(=O)(c1ccc(NCCCN2CCOCC2)cc1)N1c2ccccc2Oc2ccccc21`: the IC50 in data set [2] was determined as 20.8 µM. Consider `O=C(O)C(F)(F)F.O=S(=O)(c1ccc(OCCCN2CCOCC2)cc1)N1c2ccccc2Oc2ccccc21`, for which the CLint in data set [1] was determined as 239 µL/min/mg. In data set [2], the IC50 was 29 µM. Also, the remaining at 24 h, 150 µM in data set [3] is over 90%. In the case of `O=S(=O)(c1ccc(NCCCN2CCCCC2)cc1)N1c2ccccc2Oc2ccccc21`, in data set [2], the IC50 came to 15.2 µM. For `O=C(O)C(F)(F)F.O=S(=O)(c1ccc(OCCCn2ccnc2)cc1)N1c2ccccc2Oc2ccccc21`, the CLint in data set [1] was found to be 132 µL/min/mg. The half-inhibitory concentration (IC50) in data set [2] turned out to be 48.7 µM. Further, the remaining at 24 h, 150 µM in data set [3] was over 90%. Take `CNCCCNc1ccc(S(=O)(=O)N2c3ccccc3Oc3ccccc32)cc1`: the 50% inhibitory concentration (IC50) in data set [2] was found to be 10.9 µM.

As for `O=C(O)C(F)(F)F.O=S(=O)(c1ccc(OCCCN2CCCC2)cc1)N1c2ccccc2Oc2ccccc21`, the CLint in data set [1] turned out to be 83 µL/min/mg. For the same compound, in data set [2], the IC50 stood at 8 µM. Besides, the remaining at 24 h, 150 µM in data set [3] is over 90%. `CN(C)CCCNc1ccc(S(=O)(=O)N2c3ccccc3Oc3ccccc32)cc1`: the IC50 in data set [2] came out at 9.1 µM.

As to `O=S(=O)(c1ccc(NCCCn2ccnc2)cc1)N1c2ccccc2Oc2ccccc21`, the IC50 in data set [2] worked out at 13.7 µM. `CN(C)CCCN(C)c1ccc(S(=O)(=O)N2c3ccccc3Oc3ccccc32)cc1`: the IC50 in data set [2] is 18.7 µM.

In the case of `COCCCOc1ccc(S(=O)(=O)N2c3ccccc3Oc3ccccc32)cc1`, the IC50 in data set [2] worked out at 172 µM. With `CNCCCOc1ccc(S(=O)(=O)N2c3ccccc3Oc3ccccc32)cc1.O=C(O)C(F)(F)F`, the CLint in data set [1] was determined as 34 µL/min/mg. The half-maximal inhibitory concentration (IC50) in data set [2] was determined as 4.6 µM. Moreover, the remaining at 24 h, 150 µM in data set [3] amounted to 73%.

(Values after ChEMBL document CHEMBL5576111, “N-Sulfonylphenoxazines as neuronal calcium ion channel blockers” (RSC Med Chem, 2024).)
